# Laboratory results: ChEMBL document CHEMBL1157882, “Novel 2-[(benzylamino)methyl]pyrrolidine-3,4-diol derivatives as alpha-mannosidase inhibitors and with antitumor activities against hematological and solid malignancies” (Bioorg Med Chem, 2010)
# The source made the active and inactive calls. No cut-off for these calls is given here.
# Tests used:
# SK-BR-3 = experiment: Cell cycle arrest in human SKBR3 cells by accumulation of cells at S phase at 200 uM after 48 hrs by propidium iodide-staining based flow cytometry (reference value: 30%); format: functional
# A549 = experiment: Cytotoxicity against human A549 cells after 72 hrs by colorimetric assay in presence of antioxidant N-acetyl-cysteine; format: functional, cell-based
# [1] = Cytotoxicity in human B-CLL assessed as late apoptotic/necrotic cells at 200 uM after 24 hrs by annexin V/propidium iodide staining based flow cytometry (reference value: 10 to 14.7%); format: functional
# [2] = molecular target: Glucoamylase (Aspergillus niger) (UniProt P69328); experiment: Inhibition of amyloglucosidase from Aspergillus niger at 1 mM at pH 5
# Outline: (§1)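 Glycosidase panel of commercial enzymes assayed at each enzyme's optimal pH with compound at 1 mM; percentage inhibition of enzyme activity calculated.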
# PC-3 = experiment: Cytotoxicity against human PC3 cells after 72 hrs by colorimetric assay; format: functional, cell-based; settings: Homo sapiens, PC-3, 72 h; read-out: IC50
# Outline: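 Cells grown in McCoy's medium (adherent lines) or RPMI-1640 (U266), each with 10% FBS, L-glutamine and antibiotics, at 37 °C in 5% CO₂. Compound dissolved as a 100 mM DMSO stock, final DMSO ≤0.4%. Cells were exposed for 72 h across a 10^-2 to 400 µM range. Viability was read by CellTiter 96 Aqueous (2–4 h incubation, absorbance 490 nm). Triplicate wells; IC50 from curve fitting.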
# [3] = Cytotoxicity in human B-CLL assessed as pre-necrotic cells at 50 uM after 24 hrs by annexin V/propidium iodide staining based flow cytometry (reference value: 1.3 to 3.7%); format: functional
# [4] = Cytotoxicity in human B-CLL assessed as viable cells at 50 uM after 24 hrs by annexin V/propidium iodide staining based flow cytometry (reference value: 65.8 to 78%); format: functional; settings: read-out: Activity
# [5] = molecular target: Alpha-galactosidase (Coffea arabica) (UniProt Q42656); experiment: Inhibition of alpha-galactosidase from coffee beans at 1 mM at pH 6; outline: as §1
# [6] = molecular target: T1, Beta-galactosidase (Aspergillus oryzae) (UniProt Q2U7N3); experiment: Inhibition of beta-galactosidase from Aspergillus oryzae at 1 mM at pH 4; outline: as §1
# T1 sequence (whole entry): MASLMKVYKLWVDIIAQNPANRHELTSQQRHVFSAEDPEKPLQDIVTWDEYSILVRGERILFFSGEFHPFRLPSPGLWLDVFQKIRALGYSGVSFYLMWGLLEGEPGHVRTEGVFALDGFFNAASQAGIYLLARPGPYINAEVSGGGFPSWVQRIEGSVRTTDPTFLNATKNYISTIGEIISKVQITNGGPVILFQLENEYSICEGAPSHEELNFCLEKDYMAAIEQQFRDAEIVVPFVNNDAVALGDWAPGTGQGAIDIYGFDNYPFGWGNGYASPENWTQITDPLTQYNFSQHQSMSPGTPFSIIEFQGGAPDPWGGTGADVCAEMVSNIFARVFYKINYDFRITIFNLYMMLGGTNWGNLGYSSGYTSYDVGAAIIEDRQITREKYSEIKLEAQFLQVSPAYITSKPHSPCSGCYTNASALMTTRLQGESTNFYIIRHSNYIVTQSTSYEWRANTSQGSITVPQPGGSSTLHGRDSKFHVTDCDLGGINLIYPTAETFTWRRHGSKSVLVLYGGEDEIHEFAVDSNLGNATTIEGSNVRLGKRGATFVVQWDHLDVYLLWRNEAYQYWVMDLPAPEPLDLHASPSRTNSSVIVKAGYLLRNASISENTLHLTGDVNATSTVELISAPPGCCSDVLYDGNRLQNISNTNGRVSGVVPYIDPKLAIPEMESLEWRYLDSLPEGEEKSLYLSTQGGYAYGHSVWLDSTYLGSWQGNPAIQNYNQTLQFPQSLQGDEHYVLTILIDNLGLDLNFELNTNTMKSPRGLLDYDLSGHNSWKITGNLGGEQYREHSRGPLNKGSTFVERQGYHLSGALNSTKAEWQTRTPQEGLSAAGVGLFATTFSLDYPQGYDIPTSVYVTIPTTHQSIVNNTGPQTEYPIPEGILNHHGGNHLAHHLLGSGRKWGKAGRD
# Chain of Glucoamylase (Aspergillus niger) (P69328 whole entry): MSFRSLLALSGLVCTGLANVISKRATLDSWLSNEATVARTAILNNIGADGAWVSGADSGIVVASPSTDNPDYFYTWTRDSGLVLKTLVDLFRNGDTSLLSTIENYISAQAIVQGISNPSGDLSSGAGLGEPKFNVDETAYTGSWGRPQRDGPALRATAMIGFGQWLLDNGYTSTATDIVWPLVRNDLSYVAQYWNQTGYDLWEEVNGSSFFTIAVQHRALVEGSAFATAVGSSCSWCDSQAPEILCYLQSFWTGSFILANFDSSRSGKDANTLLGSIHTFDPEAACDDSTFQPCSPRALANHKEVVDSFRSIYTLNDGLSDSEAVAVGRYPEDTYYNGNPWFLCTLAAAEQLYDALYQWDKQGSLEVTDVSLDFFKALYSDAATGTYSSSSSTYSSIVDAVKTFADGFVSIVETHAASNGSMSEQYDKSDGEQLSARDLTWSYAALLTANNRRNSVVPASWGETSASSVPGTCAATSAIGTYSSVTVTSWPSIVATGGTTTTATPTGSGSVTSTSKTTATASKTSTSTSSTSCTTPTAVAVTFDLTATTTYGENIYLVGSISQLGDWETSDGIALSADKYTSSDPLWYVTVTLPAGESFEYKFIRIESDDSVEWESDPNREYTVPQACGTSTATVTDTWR
# Chain of Alpha-galactosidase (Coffea arabica) (Q42656 16-378 limits assumed): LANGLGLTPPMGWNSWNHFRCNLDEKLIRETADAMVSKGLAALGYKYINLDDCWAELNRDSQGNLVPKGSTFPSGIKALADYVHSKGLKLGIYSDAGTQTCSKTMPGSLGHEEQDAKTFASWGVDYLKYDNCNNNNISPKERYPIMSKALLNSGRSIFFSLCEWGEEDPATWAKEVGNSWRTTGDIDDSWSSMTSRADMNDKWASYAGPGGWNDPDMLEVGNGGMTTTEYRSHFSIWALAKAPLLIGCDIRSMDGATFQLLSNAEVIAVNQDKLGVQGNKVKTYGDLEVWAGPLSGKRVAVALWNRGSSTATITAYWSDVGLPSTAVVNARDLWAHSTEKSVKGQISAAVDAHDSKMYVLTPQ
smiles,measurement,setting,value
OC[C@H](NC[C@H]1NC[C@H](O)[C@@H]1O)c1ccc(-c2ccc(C(F)(F)F)cc2)cc1,Activity,SK-BR-3,16%
same,Activity,A549,Active
same,Activity,[1],55.6%
same,inhibition,[2],< 10%
same,IC50,PC-3,132 µM
same,Activity,[3],0.8%
same,viability at 50 µM,[4],27%
same,inhibition,[5],< 10%
same,inhibition,[6],< 10%
